Data as given in ChEMBL document CHEMBL1146258, “N6-Cycloalkyl-2-substituted adenosine derivatives as selective, high affinity adenosine A1 receptor agonists” (Bioorg Med Chem Lett, 2007).

What was measured:
Adenosine receptor A2b = biological target: T1, Adenosine receptor A2b (Homo sapiens, UniProt P29275); test: Displacement of [3H]ZM241385 from adenosine A2B receptor expressed in HEK cells; assay type: cell-based, HEK293
T1 sequence (P29275 whole entry): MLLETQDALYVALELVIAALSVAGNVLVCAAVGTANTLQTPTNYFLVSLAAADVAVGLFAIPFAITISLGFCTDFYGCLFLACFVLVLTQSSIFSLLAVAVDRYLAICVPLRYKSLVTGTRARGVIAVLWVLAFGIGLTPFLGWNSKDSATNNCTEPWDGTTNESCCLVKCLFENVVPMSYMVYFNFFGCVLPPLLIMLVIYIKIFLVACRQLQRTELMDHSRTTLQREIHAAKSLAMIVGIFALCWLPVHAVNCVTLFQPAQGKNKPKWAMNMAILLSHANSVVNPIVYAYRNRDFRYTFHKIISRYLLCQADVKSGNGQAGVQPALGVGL
Method in brief: (§1)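 HEK cells expressing A2A or A2B receptor, [³H]-ZM241385 radioligand, run without GTP; Ki for the high-affinity (coupled) state. 95% confidence limits generally 15% of mean.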

Adenosine receptor A3 = biological target: T2, Adenosine receptor A3 (Homo sapiens, UniProt P0DMS8); test: Displacement of [125I]ABMECA from adenosine A3 receptor expressed in CHO cells; assay type: cell-based
T2 sequence (P0DMS8 whole entry): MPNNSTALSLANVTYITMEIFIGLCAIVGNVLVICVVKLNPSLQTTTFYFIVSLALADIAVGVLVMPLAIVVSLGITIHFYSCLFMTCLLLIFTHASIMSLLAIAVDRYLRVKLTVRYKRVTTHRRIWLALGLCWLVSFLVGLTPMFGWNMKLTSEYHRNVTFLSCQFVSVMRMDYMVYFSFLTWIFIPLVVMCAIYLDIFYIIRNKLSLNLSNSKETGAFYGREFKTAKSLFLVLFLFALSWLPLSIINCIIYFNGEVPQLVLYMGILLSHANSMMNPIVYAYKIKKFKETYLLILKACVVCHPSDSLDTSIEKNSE

Adenosine receptor A2a = Adenosine receptor A2a (Homo sapiens, UniProt P29274); test: Displacement of [3H]ZM-241385 from A2A adenosine A2A receptor expressed in HEK cells; assay type: cell-based, HEK293; method in brief: as §1
Chain of Adenosine receptor A2a (P29274 whole entry): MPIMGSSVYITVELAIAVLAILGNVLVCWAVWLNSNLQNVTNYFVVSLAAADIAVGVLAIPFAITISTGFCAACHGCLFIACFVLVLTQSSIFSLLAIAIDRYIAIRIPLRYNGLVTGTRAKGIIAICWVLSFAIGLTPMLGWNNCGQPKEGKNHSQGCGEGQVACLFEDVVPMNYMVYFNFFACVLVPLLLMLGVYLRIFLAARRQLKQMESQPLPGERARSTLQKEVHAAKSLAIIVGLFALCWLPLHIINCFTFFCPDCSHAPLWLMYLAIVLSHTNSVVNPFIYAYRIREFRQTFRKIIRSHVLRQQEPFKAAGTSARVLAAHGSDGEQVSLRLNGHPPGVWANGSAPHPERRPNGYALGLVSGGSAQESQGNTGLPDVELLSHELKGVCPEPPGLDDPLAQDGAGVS

[1] = biological target: Adenosine receptors; A1 & A3 (Homo sapiens) (UniProt P30542+P0DMS8); test: Selectivity for adenosine A1 receptor over adenosine A3 receptor; assay type: protein assay
Chain of Adenosine receptors; A1 & A3 (Homo sapiens) (P30542 whole entry, looked up, one chain of several): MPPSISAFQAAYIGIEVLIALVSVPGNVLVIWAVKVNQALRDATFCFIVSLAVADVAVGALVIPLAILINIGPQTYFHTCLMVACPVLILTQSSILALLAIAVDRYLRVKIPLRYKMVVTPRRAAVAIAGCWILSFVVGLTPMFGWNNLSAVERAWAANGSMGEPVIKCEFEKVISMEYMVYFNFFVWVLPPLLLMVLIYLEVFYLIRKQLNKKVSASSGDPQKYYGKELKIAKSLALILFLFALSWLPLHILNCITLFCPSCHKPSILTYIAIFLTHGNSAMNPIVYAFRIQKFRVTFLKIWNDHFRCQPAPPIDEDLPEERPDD
Method in brief: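 Ratio of A3 Ki-High (CHO-A3 cells, [¹²⁵I]-AB-MECA, no GTP) to A1 Ki-Low (DDT membranes, [³H]-CPX, with GTPγS).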

[2] = biological target: Adenosine receptors; A1 & A2a (Homo sapiens) (UniProt P30542+P29274); test: Selectivity for adenosine A1 receptor over adenosine A2A receptor; assay type: protein assay
[3] = biological target: Adenosine receptor A1 (Mesocricetus auratus); test: Displacement of [3H]CPX from adenosine A1 receptor in DDT membranes
[4] = biological target: T3, Adenosine receptor A1 (Rattus norvegicus) (UniProt P25099); test: Agonist activity at adenosine A1 receptor in rat brain membrane assessed as stimulation of [35S]GTP-gamma-S binding relative to CPA; assay type: functional, cell membranes
T3 sequence (whole entry): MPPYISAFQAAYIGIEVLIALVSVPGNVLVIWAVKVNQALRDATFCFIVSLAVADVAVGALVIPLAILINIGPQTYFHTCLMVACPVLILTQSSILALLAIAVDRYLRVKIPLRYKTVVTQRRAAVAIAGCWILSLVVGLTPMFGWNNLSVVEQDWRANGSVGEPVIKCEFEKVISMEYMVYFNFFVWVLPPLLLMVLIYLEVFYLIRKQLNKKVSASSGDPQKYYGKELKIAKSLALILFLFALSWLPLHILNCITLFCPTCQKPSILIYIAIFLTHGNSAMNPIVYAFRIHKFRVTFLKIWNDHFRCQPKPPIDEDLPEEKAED
Method in brief: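 Rat brain membranes; agonist-induced [³⁵S]GTPγS binding to G protein measured, with maximal stimulation by the full agonist CPA set as 100% and efficacy expressed relative to it.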

Row | Ki (Adenosine receptor A2b) [µM] | Ki (Adenosine receptor A3) [µM] | Ki (Adenosine receptor A2a) [µM] | Ratio Ki [1] | Ratio Ki [2] | Ki [3] [µM] | Intrinsic activity [4] [%] | SMILES
1 | > 6 | 0.38 | > 5 | 633 | > 600 | – | – | NC(=O)c1cnn(-c2nc(NC3CCCC3)c3ncn([C@@H]4O[C@H](CO)[C@@H](O)[C@H]4O)c3n2)c1
2 | – | – | – | – | – | 3.7 | – | CCNc1nc(-n2cc(-c3ccc(OC)cc3)cn2)nc2c1ncn2[C@@H]1O[C@H](CO)[C@@H](O)[C@H]1O
3 | > 6 | 0.019 | > 5 | 21 | – | – | – | CCOC(=O)c1cnn(-c2nc(NC3CCCC3)c3ncn([C@@H]4O[C@H](CO)[C@@H](O)[C@H]4O)c3n2)c1
4 | > 6 | 1.27 | > 5 | 3180 | – | – | – | OC[C@H]1O[C@@H](n2cnc3c(NC45CCC(CC4)C5)nc(-n4cccn4)nc32)[C@H](O)[C@@H]1O
5 | > 6 | 0.02 | > 5 | 20 | – | – | – | CCNC(=O)c1cnn(-c2nc(NC3CCCC3)c3ncn([C@@H]4O[C@H](CO)[C@@H](O)[C@H]4O)c3n2)c1
6 | > 6 | 0.03 | > 5 | 1 | – | – | – | CCOC(=O)c1cnn(-c2nc(NC3CCCCC3)c3ncn([C@@H]4O[C@H](CO)[C@@H](O)[C@H]4O)c3n2)c1
7 | > 6 | 4.12 | > 5 | 468 | – | – | 100 | O=C(O)c1cnn(-c2nc(NC3CCCC3)c3ncn([C@@H]4O[C@H](CO)[C@@H](O)[C@H]4O)c3n2)c1

More lines, now with the values behind:

Row | SMILES | Ki (Adenosine receptor A2b) [µM] | Ki (Adenosine receptor A3) [µM] | Ki (Adenosine receptor A2a) [µM] | Ratio Ki [1] | Ratio Ki [2] | Ki [3] [µM] | Intrinsic activity [4] [%]
8 | OC[C@H]1O[C@@H](n2cnc3c(NC4CCCC4)nc(-n4cccn4)nc32)[C@H](O)[C@@H]1O | > 6 | 0.105 | > 5 | 3 | – | – | –
9 | O=C(O)c1cnn(-c2nc(NC34CCC(CC3)C4)c3ncn([C@@H]4O[C@H](CO)[C@@H](O)[C@H]4O)c3n2)c1 | > 6 | > 5 | > 5 | > 5000 | – | – | –
10 | CCOC(=O)c1cnn(-c2nc(NC34CCC(CC3)C4)c3ncn([C@@H]4O[C@H](CO)[C@@H](O)[C@H]4O)c3n2)c1 | > 6 | 0.25 | > 5 | 83 | – | – | –
11 | CNC(=O)c1cnn(-c2nc(NC3CCCCC3)c3ncn([C@@H]4O[C@H](CO)[C@@H](O)[C@H]4O)c3n2)c1 | > 6 | 0.158 | > 5 | 19 | – | – | –
12 | CNC(=O)c1cnn(-c2nc(NC3CCCC3)c3ncn([C@@H]4O[C@H](CO)[C@@H](O)[C@H]4O)c3n2)c1 | > 6 | 1.42 | > 5 | 710 | – | – | –
